Measurements reported in PMC6062249 (Toxicology Research, 2016).
Like-named read-outs stand apart in the source and are kept apart here.

Columns and labels:
[1] = system: CYP1-dependent EROD activity in HaCaT cells; test: Cellular CYP1-dependent EROD activity in HaCaT cells, single exposure; assay type: cell-based, human; details: HaCaT cells, 0.1, 1.0 or 10 μM, 3-48 h
How it was run: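 Confluent HaCaT cells were exposed to 0.1, 1.0 or 10 μM test compound, B[a]P or DMSO for 3, 6, 24 and 48 h. Medium was removed and cells rinsed with PBS, then incubated 20 min at 37 °C with 2 μM 7-ethoxyresorufin in 50 mM sodium phosphate, pH 8.0. The reaction was stopped with cold fluorescamine (0.15 mg/mL in acetonitrile). Resorufin was read at 535/590 nm in triplicate and normalized to protein (fluorescamine, 390/485 nm).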

[2] = system: CYP1B1 mRNA in HaCaT cells; test: CYP1B1 gene expression by qRT-PCR in HaCaT cells, single exposure; assay type: cell-based, human; details: 6 h; for reduction of CYP1B1 mRNA levels compared to DMSO control: dose-dependent, 0.1-10 μM
How it was run: (§1)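 Confluent HaCaT cells (seeded 1 × 10^4/well, grown 3 d) were exposed in fresh DMEM to 0.1, 1.0 or 10 μM test compound or DMSO for 6 h. One-step SYBR Green RT-PCR used cell lysate directly with 200 nM primers. Cycling was 48 °C 30 min, 95 °C 10 min, then 40 × (95 °C 15 s, 60 °C 1 min), with melt curve. Expression is 2^–ΔΔCt normalized to B2M; three experiments in duplicate. Calls required p < 0.05 (two-way ANOVA, Bonferroni) and >2-fold versus DMSO; strong inducer was ≥20-fold.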

[3] = system: CYP1A1 mRNA in HaCaT cells; test: CYP1A1 gene expression by qRT-PCR in HaCaT cells, single exposure; assay type: cell-based, human; details: 6 h; for reduction of CYP1A1 mRNA levels compared to DMSO control: dose-dependent, 0.1-10 μM
How it was run: as §1

[4] = system: TCDD induced CYP1-dependent EROD activity in HaCaT cells; test: TCDD-induced cellular EROD activity in HaCaT cells, co-exposure with oxy-PAH; assay type: cell-based, human; details: TCDD 5 nM + 0.1-10 μM oxy-PAH, 6, 12, 24 h
How it was run: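 Confluent HaCaT cells were co-exposed to TCDD (5 nM) alone or with 0.1, 1.0 or 10 μM test compound for 6, 12 and 24 h. After a PBS rinse, cells were incubated 20 min at 37 °C with 2 μM 7-ethoxyresorufin in 50 mM sodium phosphate, pH 8.0, and stopped with cold fluorescamine. Resorufin (535/590 nm) was read in triplicate and normalized to fluorescamine protein signal. Activity is % of TCDD alone.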

human recombinant CYP1A1 = target: T1, human recombinant CYP1A1 (Homo sapiens, UniProt P04798); test: EROD activity of microsomes containing human recombinant CYP1A1; assay type: biochemical
T1 sequence (P04798 1-512): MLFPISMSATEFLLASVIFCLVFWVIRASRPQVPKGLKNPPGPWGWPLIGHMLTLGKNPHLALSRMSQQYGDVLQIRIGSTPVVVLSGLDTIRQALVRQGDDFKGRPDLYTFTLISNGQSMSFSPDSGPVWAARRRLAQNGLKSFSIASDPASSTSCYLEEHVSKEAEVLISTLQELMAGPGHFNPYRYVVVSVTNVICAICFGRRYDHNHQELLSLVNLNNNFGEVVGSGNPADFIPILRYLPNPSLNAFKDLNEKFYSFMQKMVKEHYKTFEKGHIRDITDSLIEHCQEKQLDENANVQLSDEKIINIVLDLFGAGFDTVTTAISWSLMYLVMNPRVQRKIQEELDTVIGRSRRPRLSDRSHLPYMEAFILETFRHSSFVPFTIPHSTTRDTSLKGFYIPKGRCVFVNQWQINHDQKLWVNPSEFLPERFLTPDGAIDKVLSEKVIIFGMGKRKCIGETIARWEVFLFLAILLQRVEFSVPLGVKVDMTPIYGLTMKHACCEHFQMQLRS
How it was run: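 Microsomes containing recombinant human CYP1A1 (2.5 nM) with NADPH-P450 reductase were pre-incubated 5 min with test compound (0.00064–20 μM) or DMSO (final <0.5%). 7-Ethoxyresorufin (0.5 μM) and NADPH (0.4 mM) were then added. Resorufin formation was followed kinetically at 535/590 nm, every 2 s, in triplicate. DMSO control was set as 100% and the no-NADPH reaction as 0%; IC50 was fitted by nonlinear regression.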

[5] = system: TCDD induced CYP1 mRNA (CYP1A1 and 1B1) in HaCaT cells; test: TCDD-induced CYP1 mRNA; assay type: cell-based, human; details: TCDD 5 nM + 0.1-10 μM oxy-PAH, 6 h
How it was run: (§2)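 Confluent HaCaT cells were exposed for 6 h to TCDD (5 nM) alone or with 0.1, 1.0 or 10 μM test compound. CYP1A1 and CYP1B1 mRNA were measured by one-step SYBR Green RT-PCR on cell lysate with 200 nM primers. Quantification used 2^–ΔΔCt with B2M as reference; three experiments in duplicate. Levels are % of TCDD-alone mRNA (100%). Strong inhibitor meant p < 0.05 at ≤1 μM; inhibitor meant p < 0.05 at 10 μM (two-way ANOVA, Bonferroni).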

CYP1 = details: read-out: reported IC50 values, CYP1 inhibition; cited from earlier work
HaCaT cells = test: Alamar Blue cell viability assay; assay type: cell-based, human; details: 10 μM, alone or with TCDD 5 nM, 24 h
How it was run: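 HaCaT keratinocytes were grown in DMEM with 10% FBS at 37 °C, 5% CO2, seeded at 1 × 10^4 cells/well and cultured 3 d to high confluency. Cells were exposed in fresh DMEM to test compound alone or with TCDD (5 nM), with 0.1–0.18% DMSO as solvent control. Afterwards, 10% AlamarBlue in DMEM was added for 1 h at 37 °C and fluorescence read at 560/590 nm. Viability is given as % of DMSO control, from three separate experiments.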

[6] = system: TCDD induced CYP1B1 mRNA in HaCaT cells; test: TCDD-induced CYP1B1 mRNA in HaCaT cells, co-exposure with oxy-PAH; assay type: cell-based, human; details: TCDD 5 nM + 1 μM oxy-PAH, 6 h
How it was run: as §2

[7] = system: TCDD induced CYP1A1 mRNA in HaCaT cells; test: TCDD-induced CYP1A1 mRNA in HaCaT cells, co-exposure with oxy-PAH; assay type: cell-based, human; details: TCDD 5 nM + 1 μM oxy-PAH, 6 h
How it was run: as §2

[8] = IC50, inhibition of CYP1A1-mediated EROD activity, human recombinant CYP1A1 2.5 nM, 7-ethoxyresorufin 0.5 μM, NADPH 0.4 mM, 5 min pre-incubation

Cc1ccc2c(c1)C(=O)c1ccccc1C2=O [2-MAQ, 2-methylanthracene-9,10-quinone]
induction of cellular EROD activity (in words) [1]: significantly increased levels of enzyme activity compared to the DMSO control but lower than B[a]P

Clc1cc2c(cc1Cl)Oc1cc(Cl)c(Cl)cc1O2 [TCDD, 2,3,7,8-Tetrachlorodibenzo-p-dioxin, reference compound]
increase of CYP1B1 mRNA levels compared to DMSO control ([2]; TCDD alone 5 nM): 36 fold
increase of CYP1A1 mRNA levels compared to DMSO control ([3]; TCDD alone 5 nM): 138 fold

O=C1c2ccccc2C(=O)c2c1ccc1ccccc21 [7,12-BAQ, benz[a]anthracene-7,12-quinone]
inhibition of TCDD-mediated EROD activity (in words) [4]: most potent inhibitors
IC50 (human recombinant CYP1A1; [8]): 0.037 µM
increase of CYP1B1 mRNA levels compared to DMSO control ([2]; 0.1-10 μM oxy-PAH): ≤ 40 fold
effect on TCDD-induced CYP1A1 and 1B1 expression levels (in words) [5]: no effect at all
increase of CYP1A1 mRNA levels compared to DMSO control ([3]; 0.1-10 μM oxy-PAH): up to 60 fold

c1cc2ccc3cccc4ccc(c1)c2c34 [pyrene]
IC50 (CYP1): < 0.1 µM

O=C1c2cccc3ccc4ccc5cccc1c5c4c23 [6H-BPO, 6H-benzo[cd]pyren-6-one]
cytotoxicity (Alamar Blue viability, in words) (HaCaT cells): not associated with increased cytotoxicity
reduction of TCDD-induced CYP1B1 mRNA levels [6]: around 50%
reduction of TCDD-induced CYP1A1 mRNA levels [7]: around 50%
inhibition of TCDD-mediated EROD activity (in words) [4]: significant inhibition
induction of cellular EROD activity (in words) [1]: significantly increased levels of enzyme activity compared to the DMSO control but lower than B[a]P
reduction of CYP1B1 mRNA levels compared to DMSO control [2]: up to 15 fold
reduction of CYP1A1 mRNA levels compared to DMSO control [3]: up to 15 fold

O=C1C(=O)c2cccc3cccc1c23 [1,2-ACNQ, acenaphthylene-1,2-quinone]
IC50 (human recombinant CYP1A1; [8]): > 10 µM

O=C1C=CC(=O)c2c1ccc1c2ccc2ccccc21 [1,4-CHRQ, chrysene-1,4-quinone]
induction of cellular EROD activity (in words) [1]: did not induce EROD activity
IC50 (human recombinant CYP1A1; [8]): 6.2 µM
increase of CYP1B1 mRNA levels compared to DMSO control ([2]; 0.1-10 μM oxy-PAH): ≤ 40 fold
effect on TCDD-induced CYP1A1 and 1B1 expression levels (in words) [5]: no effect at all
increase of CYP1A1 mRNA levels compared to DMSO control ([3]; 0.1-10 μM oxy-PAH): up to 60 fold

O=c1cc(-c2ccccc2)oc2c1ccc1ccccc12 [αNF, α-Naphthoflavone]
IC50 (CYP1): < 0.1 µM

O=C1c2ccccc2C(=O)c2ccccc21 [9,10-AQ, anthracene-9,10-quinone]
inhibition of TCDD-mediated EROD activity (in words) [4]: significant inhibition
IC50 (human recombinant CYP1A1; [8]): > 10 µM
reduction of CYP1B1 mRNA levels compared to DMSO control [2]: up to 15 fold
reduction of CYP1A1 mRNA levels compared to DMSO control [3]: up to 15 fold

Cc1cc2c(cc1C)C(=O)c1ccccc1C2=O [2,3-DMAQ, 2,3-dimethylanthracene-9,10-quinone]
reduction of TCDD-induced CYP1B1 mRNA levels [6]: around 50%
reduction of TCDD-induced CYP1A1 mRNA levels [7]: around 50%
inhibition of TCDD-mediated EROD activity (in words) [4]: significant inhibition
induction of cellular EROD activity (in words) [1]: significantly increased levels of enzyme activity compared to the DMSO control but lower than B[a]P
IC50 (human recombinant CYP1A1; [8]): 2.1 µM

O=C1C(=O)c2ccccc2-c2ccccc21 [9,10-PQ, phenanthrene-9,10-quinone]
cytotoxicity (Alamar Blue viability, in words) (HaCaT cells): increased cytotoxicity

O=C1c2ccccc2C(=O)c2cc3ccccc3cc21 [5,12-NQ, naphthacene-5,12-quinone]
inhibition of TCDD-mediated EROD activity (in words) [4]: significant inhibition
increase of CYP1B1 mRNA levels compared to DMSO control ([2]; 0.1-10 μM oxy-PAH): ≤ 40 fold
effect on TCDD-induced CYP1A1 and 1B1 expression levels (in words) [5]: no effect at all
increase of CYP1A1 mRNA levels compared to DMSO control ([3]; 0.1-10 μM oxy-PAH): up to 60 fold

O=c1c2cccc3ccc4cccc1c4c32 [4H-CPO, 4H-Cyclopenta[def]phenanthrene-4-one]
induction of cellular EROD activity (in words) [1]: significantly increased levels of enzyme activity compared to the DMSO control but lower than B[a]P
IC50 (human recombinant CYP1A1; [8]): 0.32 µM
reduction of CYP1B1 mRNA levels compared to DMSO control [2]: up to 15 fold
reduction of CYP1A1 mRNA levels compared to DMSO control [3]: up to 15 fold

c1ccc2c(c1)ccc1nc3ccc4ccccc4c3cc12 [dibenz[a,j]acridine]
IC50 (CYP1): < 0.1 µM

O=C1c2ccccc2-c2ccccc21 [9-FLO, 9-fluorenone]
IC50 (human recombinant CYP1A1; [8]): 3 µM

c1ccc2cc3c(ccc4ccccc43)cc2c1 [benz[a]anthracene]
IC50 (CYP1): < 0.1 µM

O=C1CCc2ccccc21 [1-INO, 1-Indanone]
IC50 (human recombinant CYP1A1; [8]): > 10 µM

O=C1C=Cc2cccc3cccc1c23 [1H-PHO, 1H-phenalen-1-one]
IC50 (human recombinant CYP1A1; [8]): > 10 µM

O=C1c2ccccc2-c2cccc3cccc1c23 [7H-BAO, 7H-benz[de]anthracene-7-one]
IC50 (human recombinant CYP1A1; [8]): 0.77 µM

O=C1c2ccccc2-c2ccc3ccccc3c21 [BFLO, benzo[a]fluorenone]
reduction of TCDD-induced CYP1B1 mRNA levels [6]: around 50%
reduction of TCDD-induced CYP1A1 mRNA levels [7]: around 50%
inhibition of TCDD-mediated EROD activity (in words) [4]: most potent inhibitors
IC50 (human recombinant CYP1A1; read-out: IC50, inhibition of CYP1A1-mediated EROD activity, human recombinant CYP1A1 2.5 nM, 7-ethoxyresorufin 0.5 μM, NADPH 0.4 mM, 5 min pre-incubation): 0.061 µM
increase of CYP1B1 mRNA levels compared to DMSO control ([2]; 0.1-10 μM oxy-PAH): ≤ 40 fold
increase of CYP1A1 mRNA levels compared to DMSO control ([3]; 0.1-10 μM oxy-PAH): up to 60 fold
